Several values for one entry are separate records, joined by “and”; a condition that tells them apart may be missing. Equal entries are not always repeated.
Assays:
individual human CYPs = type: in vitro ADME; details: CYPs 3A4, 3A5 and 2C8 supersomes
In short: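 Reactions are stopped with acetonitrile and the 4′-hydroxy metabolite is measured by HPLC. With no authentic standard, Vmax is given in peak area units·min−1. Values are mean ± SD of at least three experiments.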

[1] = Glucuronidation of 4-HPR by human intestinal microsomes; type: in vitro ADME; details: human, human intestinal microsomes, pH 7.5
In short: (§1)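 Intestinal or liver microsomes at 1 mg·mL−1 are incubated with 0–2000 µM substrate (13 levels) for 3 h at 37°C. The buffer is 50 mM Tris-HCl, pH 7.5, with alamethicin 25 µg·mL−1, 8 mM MgCl2, 2 mM UDP-glucuronic acid and 0.25% methanol. Reactions are started with enzyme and stopped with ice-cold acetonitrile. The glucuronide is quantified by C18 HPLC, with identity confirmed by β-glucuronidase. Vmax is in peak area units·min−1; mean ± SD of three independent experiments.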

[2] = tested on: human intestinal microsomes (HIM); test: as above; type: in vitro ADME; details: HIM, 1 mg·mL^−1; 4-HPR 0-2000 µM, 3 h
In short: as §1

[3] = tested on: human liver microsomes (HLM); test: Oxidative metabolism of 4-HPR by human liver microsomes; type: in vitro ADME; details: 4-HPR 0-20 µM, 3 h, HPLC, mean ± SD, n≥3
In short: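 Termination is with ice-cold acetonitrile, then centrifugation at 10 000× g. The 4′-hydroxy and 4′-oxo metabolites are resolved by reversed-phase HPLC with photodiode-array detection. Vmax is derived from formation rates; mean ± SD, n ≥ 3.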

UGT 1A3 = target: T1, UGT 1A3 (Homo sapiens, UniProt P35503); test: Glucuronidation of 4-HPR by UGT 1A3 supersomes; type: in vitro ADME; details: UGT 1A3, 1 mg·mL^−1; 4-HPR 0-2000 µM, 3 h
T1 sequence (P35503 29-534): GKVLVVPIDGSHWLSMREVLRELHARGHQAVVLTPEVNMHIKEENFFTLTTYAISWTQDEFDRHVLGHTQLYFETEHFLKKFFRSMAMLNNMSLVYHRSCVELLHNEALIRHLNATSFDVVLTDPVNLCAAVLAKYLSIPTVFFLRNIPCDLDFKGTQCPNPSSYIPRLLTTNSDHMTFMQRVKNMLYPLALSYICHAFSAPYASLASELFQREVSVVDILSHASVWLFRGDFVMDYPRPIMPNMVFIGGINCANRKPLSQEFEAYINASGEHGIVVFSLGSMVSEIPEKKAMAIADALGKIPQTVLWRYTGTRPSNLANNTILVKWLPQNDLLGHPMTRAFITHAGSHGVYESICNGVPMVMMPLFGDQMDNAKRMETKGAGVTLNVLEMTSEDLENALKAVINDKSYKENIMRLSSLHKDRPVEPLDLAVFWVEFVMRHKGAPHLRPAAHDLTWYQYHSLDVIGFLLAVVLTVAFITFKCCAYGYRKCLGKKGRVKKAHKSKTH

[4] = mouse model; ref Maurer et al., 2007; cited from earlier work
UGT 1A6 = target: T2, UGT 1A6 (Homo sapiens, UniProt P19224); test: Glucuronidation of 4-HPR by UGT 1A6 supersomes; type: in vitro ADME; details: UGT 1A6, 1 mg·mL^−1; 4-HPR 0-2000 µM, 3 h
T2 sequence (P19224 27-532): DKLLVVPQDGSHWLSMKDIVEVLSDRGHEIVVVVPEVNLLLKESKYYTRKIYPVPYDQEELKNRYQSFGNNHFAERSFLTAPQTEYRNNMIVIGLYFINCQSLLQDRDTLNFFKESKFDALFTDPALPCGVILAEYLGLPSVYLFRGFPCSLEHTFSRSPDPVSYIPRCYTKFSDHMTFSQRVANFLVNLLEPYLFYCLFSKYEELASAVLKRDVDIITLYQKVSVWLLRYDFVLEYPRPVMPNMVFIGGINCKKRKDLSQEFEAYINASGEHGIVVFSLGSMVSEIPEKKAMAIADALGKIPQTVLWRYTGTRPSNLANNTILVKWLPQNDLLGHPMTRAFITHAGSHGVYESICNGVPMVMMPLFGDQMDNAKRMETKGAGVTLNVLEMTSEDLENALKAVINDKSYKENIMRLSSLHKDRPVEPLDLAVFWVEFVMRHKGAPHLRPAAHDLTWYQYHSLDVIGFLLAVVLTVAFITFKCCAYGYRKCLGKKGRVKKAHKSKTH

[5] = tested on: human liver microsomes (HLM); test: Formation of 4-MPR from 4-HPR by HLM with SAM; type: in vitro ADME; details: HLM 0.5 mg·mL^−1, 0–100 µM 4-HPR, 0.2 mM SAM, 3 h
UGT 1A1 = target: T3, UGT 1A1 (Homo sapiens, UniProt P22309); test: Glucuronidation of 4-HPR by UGT 1A1 supersomes; type: in vitro ADME; details: UGT 1A1, 1 mg·mL^−1; 4-HPR 0-2000 µM, 3 h
T3 sequence (P22309 26-533): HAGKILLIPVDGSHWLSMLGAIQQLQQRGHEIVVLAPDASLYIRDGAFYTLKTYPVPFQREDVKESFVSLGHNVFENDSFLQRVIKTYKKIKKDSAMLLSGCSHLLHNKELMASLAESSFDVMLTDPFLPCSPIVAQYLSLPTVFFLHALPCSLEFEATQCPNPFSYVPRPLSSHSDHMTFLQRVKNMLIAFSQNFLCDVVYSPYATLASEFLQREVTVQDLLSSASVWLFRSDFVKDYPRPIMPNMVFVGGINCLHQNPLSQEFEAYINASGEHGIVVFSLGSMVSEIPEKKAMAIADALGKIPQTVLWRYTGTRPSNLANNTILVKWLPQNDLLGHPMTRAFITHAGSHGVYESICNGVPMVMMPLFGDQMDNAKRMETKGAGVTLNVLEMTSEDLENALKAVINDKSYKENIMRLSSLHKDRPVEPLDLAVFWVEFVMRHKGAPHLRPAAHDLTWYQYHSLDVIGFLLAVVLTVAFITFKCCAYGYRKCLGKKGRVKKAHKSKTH

[6] = Glucuronidation of 4-HPR by human liver microsomes; type: in vitro ADME; details: human, human liver microsomes, pH 7.5
In short: as §1

[7] = tested on: human liver microsomes (HLM); test: Glucuronidation of 4-HPR by human liver microsomes; type: in vitro ADME; details: HLM, 1 mg·mL^−1; 4-HPR 0-2000 µM, 3 h
In short: as §1

## CC1=C(/C=C/C(C)=C/C=C/C(C)=C/C(=O)Nc2ccc(O)cc2)C(C)(C)CCC1 [4-HPR, fenretinide]
Individual human CYPs
  Vmax, 4′-OH 4-HPR production, range over supersomes expressing individual CYPs: 115–282 peak area U·min^−1
[1]
  Km at 3 h: 1.21 ± 0.202 mM
[2]
  Vmax, 4-HPR glucuronide formation: 418 ± 38 peak area U·min^−1
[3]
  Vmax, 4′-OH 4-HPR formation: 28 peak area U·min^−1 and 28 ± 6 peak area U·min^−1
  Vmax, 4′-oxo 4-HPR formation: 131 peak area U·min^−1 and 131 ± 14 peak area U·min^−1
UGT 1A3
  Vmax, 4-HPR glucuronide formation: 317 ± 18 peak area U·min^−1
  Vmax, 4-HPR glucuronide formation, per pmol UGT: 2.11 peak area U·min^−1·pmol^−1 UGT and 2.11 ± 0.12 peak area U·min^−1·pmol^−1 UGT
[4]
  increase of plasma concentrations, lipid matrix vs oil-based capsules: up to seven-fold
UGT 1A6
  Vmax, 4-HPR glucuronide formation: 124 ± 6 peak area U·min^−1
  Vmax, 4-HPR glucuronide formation, per pmol UGT: 0.02 peak area U·min^−1·pmol^−1 UGT and 0.02 ± 0.001 peak area U·min^−1·pmol^−1 UGT
[5]; calculated
  Vmax, 4-MPR formation: 823 peak U·min^−1
[5]; read-out: Km, 4-MPR formation
  Km: 236 µM
UGT 1A1
  Vmax, 4-HPR glucuronide formation: 577 ± 34 peak area U·min^−1
  Vmax, 4-HPR glucuronide formation, per pmol UGT: 0.62 peak area U·min^−1·pmol^−1 UGT and 0.62 ± 0.04 peak area U·min^−1·pmol^−1 UGT
[6]
  Km at 3 h: 540 ± 69 µM
[7]
  Vmax, 4-HPR glucuronide formation: 679 ± 39 peak area U·min^−1
